Hits are enriched below; roughly 2.5% of the tested compounds scored in any of these assays.
NR1D1 modulator – modulates human Rev-erb alpha binding to DNA; P20393; Rev-erbα–FITC-DNA binding, fluorescence polarization, 90 min; activity, % at 10 µM; 370,000 tested, 0.79% active; AID 1259318;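 active = activity above about 14%, limit read from the data; passing the limit was not always enough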;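 also: 0% = DMSO wells with 35 nM protein and 100% = DMSO wells with 750 nM protein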
PG9 Ab binder – PG9 antibody binding by small molecule. TR-FRET gp120-PG9 antibody binding. inhibition, % at 6.7 µM. 360,000 tested, 0.43% active. AID 624416; in the data active = inhibition above about 8.5%
MC4R ag barr – activates human MC4R beta-arrestin recruitment; P32245; U2OS MC4R beta-arrestin complementation, luminescence; percent of melanotan II response, DMSO zero; activation, % at 8.9 µM; 360,000 tested, 0.98% active;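 active = activation above a per-plate cutoff, the mean activation of sample wells on that plate plus 3 SD, cut at about 8% in these data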
MC4R antag cAMP – human MC4R antagonism in cAMP assay; P32245; MC4R-expressing cells, MTII-stimulated cAMP, LANCE TR-FRET; inhibition, % at 6.5 µM; 360,000 tested, 0.48% active; AID 540295;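 active = inhibition above its plate's cutoff, the mean of tested wells on that plate plus 3 SD, cut at about 29% in these data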;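 also: 0% = Melanotan II alone and 100% = Melanotan II plus saturating MCL0020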
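Material: human MC4R-expressing U2OS cells. Probe or stimulus: Melanotan II challenge. Dosing: 6.5 µM single dose. Times: 30-min compound, 1-h challenge, 1-h detection, room temperature. Technique: TR-FRET with Eu-cAMP and labeled anti-cAMP, 671 nm. Replication: singlicate.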
NTR1 agonist – agonists of human neurotensin receptor NTR1; P30989; NTR1-U2OS beta-arrestin-GFP spot imaging, agonist mode; activation, % at 20 µM; 330,000 tested, 0.17% active; AID 493036;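 active = activation at or above 40% of the spot to cytoplasm intensity ratio, with at least 20 cells analyzed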;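 also: 0% = DMSO without peptide and 100% = 100 nM NTR1 peptide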
Target sequence (P30989 whole entry, looked up): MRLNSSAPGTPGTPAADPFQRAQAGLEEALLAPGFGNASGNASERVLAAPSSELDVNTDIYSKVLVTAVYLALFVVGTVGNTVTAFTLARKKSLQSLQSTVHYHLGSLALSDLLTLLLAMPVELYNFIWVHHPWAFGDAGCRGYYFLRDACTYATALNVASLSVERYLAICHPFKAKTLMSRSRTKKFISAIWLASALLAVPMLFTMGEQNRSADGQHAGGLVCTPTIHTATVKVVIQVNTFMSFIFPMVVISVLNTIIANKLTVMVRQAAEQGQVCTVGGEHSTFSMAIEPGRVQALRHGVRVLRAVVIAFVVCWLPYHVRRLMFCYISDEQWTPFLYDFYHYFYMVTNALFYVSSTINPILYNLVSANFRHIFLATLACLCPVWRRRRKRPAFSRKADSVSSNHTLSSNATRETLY
PG9 bind confirm – confirmation of small molecules binding HIV-1 gp120 antibody PG9; shares compounds with PG9 Ab binder; TR-FRET PG9 antibody binding, biochemical; inhibition, % at 6.7 µM; 1,500 tested, 90% active; in the data active = inhibition above about 9%
PGV04 counter – counter-screen for PG9 binders: binding control antibody PGV04; shares compounds with PG9 Ab binder; TR-FRET PGV04 antibody-gp120 binding, biochemical; inhibition, % at 6.7 µM; 1,500 tested, 95% active; AID 651604; in the data active = inhibition above about 9.5%
* marks the source's active call; other numbers are inactive results; nt = no result given.

SMILES	NR1D1 modulator	PG9 Ab binder	MC4R ag barr	MC4R antag cAMP	NTR1 agonist	PG9 bind confirm	PGV04 counter
Nc1cc(Cl)ccc1C(=O)OCC(=O)NC1CCCCC1	2.9	30.5*	-0.5	19.1	2.8	29.4*	41.4*
Cc1cccc(C)c1NC(=O)CSc1nc(-c2ccco2)cc(C(F)(F)F)n1	5.2	2.6	1.0	4.7	0.7	nt	nt
CN[C@H]1C[C@H]2c3[nH]c4c(-c5cccc(C)c5)cccc4c3CCN2C[C@H]1[C@H](C)O	9.7	nt	nt	nt	nt	nt	nt
COc1ccc(NC(=O)C2CCCN(S(=O)(=O)c3ccc4[nH]c(=O)ccc4c3)C2)cc1 (stereo not drawn)	8.3	9.6*	-0.4	12.4	3.3	17.7*	25.9*
CCCC(=O)Nc1ccc(C(=O)Nc2ccc([N+](=O)[O-])cc2OC)cc1	-1.8	10.2*	5.4	-10.2	5.5	9.5*	16.7*
C/C(=N/NS(=O)(=O)c1ccc(C)cc1)c1c(O)c2ccccc2oc1=O	-4.6	-2.3	-0.4	0.5	0.1	nt	nt
Cc1c(C)c2cc3c(C)coc3cc2oc1=O	5.4	-0.7	1.1	0.3	-0.9	nt	nt
COC1C(O)CCC2(CO2)C1C1(C)OC1CC=C(C)C (stereo not drawn)	-4.0	1.2	nt	nt	nt	nt	nt
Cc1ccc(O)c(N=CC2=C(O)c3ccccc3C2=O)c1	5.7	17.5*	3.2	-3.7	3.0	24.3*	31.0*
C/C(=N\NC(=O)C1COc2ccccc2O1)c1ccc(Cl)s1 (stereo not drawn)	-1.8	24.2*	4.6	12.1	5.7	6.3	8.2
CCCn1c(=O)c(C(=O)NCC2CCCO2)c(O)c2ccccc21 (stereo not drawn)	8.8	8.6*	-2.8	1.3	1.0	11.9*	15.5*
CCCCOC(=O)Nc1ccc(S(=O)(=O)Nc2ccc([N+](=O)[O-])cc2)cc1	2.7	-1.3	0.1	20.1	-1.0	nt	nt
COCCCN1C(=O)[C@H](CC(=O)NCCc2ccccc2OC)[C@]2(C(=O)OC)CCCCC=C12	-1.9	nt	nt	nt	nt	nt	nt
CC(=O)c1c(C)[nH]c(C(=O)Nc2ccc(C)c(S(=O)(=O)Nc3ccc(C)cc3C)c2)c1C	4.7	10.6*	1.1	4.6	13.6	13.2*	15.6*
O=S(=O)(c1ccc(C(F)(F)F)cc1)N1CCCc2nc(-c3ccc(Br)cc3)ccc21	-0.8	-0.5	nt	nt	nt	nt	nt
CCOC(=O)[C@]12CCCCC/C=C\1N(Cc1ccc(OC)cc1)C(=O)[C@H]2CC(=O)N1CCCC1	6.4	nt	nt	nt	nt	nt	nt
O=C(C1=C(O)C(=O)N(CCCn2ccnc2)C1c1cccc(Br)c1)c1ccco1 (stereo not drawn)	-2.9	14.4*	0.0	1.5	2.2	14.5*	14.8*
O=C(NC(=S)Nc1ccc2oc(=O)ccc2c1)c1cccc(F)c1	-14.1	-1.8	-3.1	4.5	-0.2	nt	nt
CCOC(=O)CNC(=O)CSc1ncnc2c1cnn2-c1ccccc1	1.4	-2.3	-1.7	15.5	0.4	nt	nt
CCN(CC(=O)Nc1ccc(NC(C)=O)cc1)C(=O)CSc1ncnc2sc(C)c(C)c12	-4.7	11.3*	-3.1	3.1	-0.3	6.9	24.4*
CCOC(=O)CNC(=O)CSc1nc(C(C)C)nc2c1cnn2-c1ccccc1	-1.1	8.6*	-1.1	12.9	nt	10.2*	15.2*
O=C(CCS(=O)(=O)c1ccccc1)Nc1ccc(-c2nc3ccccc3s2)c(O)c1	8.5	26.2*	2.3	7.2	0.1	22.3*	50.8*
COc1ccc(C2C(C(=O)Nc3ccc(F)cc3F)CCC(=O)N2c2ccc(OC)cc2)cc1 (stereo not drawn)	-5.9	nt	nt	nt	nt	nt	nt
COc1ccc(C(C(=O)N(C)C2CCCC2)N(Cc2ccc(F)cc2)C(=O)c2ccc3ccccc3c2)cc1OC (stereo not drawn)	2.1	nt	nt	nt	nt	nt	nt
CC1=CC(=C(C#N)C#N)C=C(C)N1Cc1ccc(Cl)cc1	19.0	19.1*	3.0	12.7	3.1	23.6*	31.1*
COc1ccc(C(=O)CSc2nnc(-c3cc(C)on3)o2)cc1	9.9	18.5*	2.7	4.6	3.0	23.4*	49.0*

Bioassay records (PubChem BioAssay)
